According to ChEMBL document CHEMBL5724801, “EUbOPEN Chemogenomics Library - Multiplex” (2024):
“And” between values parts separate entries of the source, which are not always exact repeats. Equal values may be shown once.

Tested on: U2OS
Test: Multiplex assay against U2OS
Type: toxicity, cell-based
Settings: human
Method in brief: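 Hoechst33342, BioTracker Green Microtubule Cytoskeleton Dye, MitoTracker Red and Annexin V Alexa Fluor 680 were added to live cells at seeding, and imaging on a CQ1 microscope at 37°C and 5% CO2 followed compound addition. Gating by CellPathfinder machine learning separated cells into Hoechst high-intensity objects or normal cells, then normal cells into healthy, pyknosed or fragmented nuclei, then pyknosed cells into mitotic or apoptotic. Per cents of healthy-nucleus cells are reported for the tubulin, mitochondrial-mass and membrane-permeability phenotypes.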

[1] = 12 h, 1 µM, compound concentration 1 uM
[2] = 12 h, 10 µM, compound concentration 10 uM
[3] = 24 h, 1 µM, compound concentration 1 uM
[4] = 24 h, 10 µM, compound concentration 10 uM
[5] = 48 h, 1 µM, compound concentration 1 uM
[6] = 48 h, 10 µM, compound concentration 10 uM

SMILES: O=C1N=C(NCc2cccs2)S/C1=C\c1ccc2ncccc2c1
- Population Apoptotic (%) [1]: 36.36% and 33.33%
- Population Fragmented Nuclei (%) [1]: 2.87% and 8.81%
- Population Healthy Nuclei (%) [1]: 87.42% and 78.76%
- Population Hoechst High Intensity Objects (%) [1]: 0%
- Population Membrane Permeable-Phenotype (%) [1]: 0.51% and 3.95%
- Population Mitotic Cells (%) [1]: 63.64% and 66.67%
- Population Normal (%) [1]: 100%
- Population Pyknosed Nuclei (%) [1]: 9.71% and 12.44%
- Population Tubulin-Different-Phenotype (%) [1]: 1.01% and 1.97%
- Total Cell Count [1]: 453 and 193
- Population Apoptotic (%) [2]: 55% and 44%
- Population Fragmented Nuclei (%) [2]: 1.99% and 5.59%
- Population Healthy Nuclei (%) [2]: 91.39% and 78.88%
- Population Hoechst High Intensity Objects (%) [2]: 0%
- Population Membrane Permeable-Phenotype (%) [2]: 16.67% and 19.69%
- Population Mitotic Cells (%) [2]: 45% and 56%
- Population Normal (%) [2]: 100%
- Population Pyknosed Nuclei (%) [2]: 6.62% and 15.53%
- Population Tubulin-Different-Phenotype (%) [2]: 18.48% and 14.96%
- Total Cell Count [2]: 302 and 161
- Population Apoptotic (%) [3]: 37.5% and 40.54%
- Population Fragmented Nuclei (%) [3]: 1.66% and 6.39%
- Population Healthy Nuclei (%) [3]: 87.71% and 79.7%
- Population Hoechst High Intensity Objects (%) [3]: 0%
- Population Membrane Permeable-Phenotype (%) [3]: 0.95% and 5.19%
- Population Mitochondria Different-Phenotype (%) [3]: 0.19% and 9.91%
- Population Mitotic Cells (%) [3]: 62.5% and 59.46%
- Population Normal (%) [3]: 100%
- Population Pyknosed Nuclei (%) [3]: 10.63% and 13.91%
- Population Tubulin-Different-Phenotype (%) [3]: 0.38% and 1.42%
- Total Cell Count [3]: 602 and 266
- Population Apoptotic (%) [4]: 68.42%
- Population Fragmented Nuclei (%) [4]: 4.38% and 8.12%
- Population Healthy Nuclei (%) [4]: 76.43% and 68.12%
- Population Hoechst High Intensity Objects (%) [4]: 0%
- Population Membrane Permeable-Phenotype (%) [4]: 10.57% and 12.84%
- Population Mitotic Cells (%) [4]: 31.58%
- Population Normal (%) [4]: 100%
- Population Pyknosed Nuclei (%) [4]: 19.19% and 23.75%
- Population Tubulin-Different-Phenotype (%) [4]: 13.66% and 9.17%
- Total Cell Count [4]: 297 and 160
- Population Apoptotic (%) [5]: 47.06% and 45.1%
- Population Fragmented Nuclei (%) [5]: 4.77% and 4%
- Population Healthy Nuclei (%) [5]: 86.23% and 84%
- Population Hoechst High Intensity Objects (%) [5]: 0.09% and 0%
- Population Membrane Permeable-Phenotype (%) [5]: 0.92% and 1.96%
- Population Mitochondria Different-Phenotype (%) [5]: 0.1% and 4.48%
- Population Mitotic Cells (%) [5]: 52.94% and 54.9%
- Population Normal (%) [5]: 99.91% and 100%
- Population Pyknosed Nuclei (%) [5]: 9% and 12%
- Population Tubulin-Different-Phenotype (%) [5]: 0.82% and 0.28%
- Total Cell Count [5]: 1134 and 425
- Population Apoptotic (%) [6]: 81.63% and 92.42%
- Population Fragmented Nuclei (%) [6]: 10.65% and 9.25%
- Population Healthy Nuclei (%) [6]: 57.74% and 52.6%
- Population Hoechst High Intensity Objects (%) [6]: 0%
- Population Membrane Permeable-Phenotype (%) [6]: 3.91% and 5.49%
- Population Mitotic Cells (%) [6]: 18.37% and 7.58%
- Population Normal (%) [6]: 100%
- Population Pyknosed Nuclei (%) [6]: 31.61% and 38.15%
- Total Cell Count [6]: 310 and 173

SMILES: CCN1CCN(Cc2ccc(Nc3ncc(F)c(-c4cc(F)c5nc(C)n(C(C)C)c5c4)n3)nc2)CC1.CS(=O)(=O)O
- Population Apoptotic (%) [1]: 40% and 33.33%
- Population Fragmented Nuclei (%) [1]: 3.09% and 3.21%
- Population Healthy Nuclei (%) [1]: 86.11% and 81.41%
- Population Hoechst High Intensity Objects (%) [1]: 0% and 0.64%
- Population Membrane Permeable-Phenotype (%) [1]: 3.23% and 10.24%
- Population Mitotic Cells (%) [1]: 60% and 66.67%
- Population Normal (%) [1]: 100% and 99.36%
- Population Pyknosed Nuclei (%) [1]: 10.8% and 15.38%
- Population Tubulin-Different-Phenotype (%) [1]: 6.09% and 6.3%
- Total Cell Count [1]: 324 and 157
- Population Apoptotic (%) [2]: 43.96% and 38.67%
- Population Fragmented Nuclei (%) [2]: 4.12% and 4.26%
- Population Healthy Nuclei (%) [2]: 70.88% and 42.55%
- Population Hoechst High Intensity Objects (%) [2]: 0%
- Population Membrane Permeable-Phenotype (%) [2]: 56.98% and 48.33%
- Population Mitotic Cells (%) [2]: 56.04% and 61.33%
- Population Normal (%) [2]: 100%
- Population Pyknosed Nuclei (%) [2]: 25% and 53.19%
- Population Tubulin-Different-Phenotype (%) [2]: 92.64% and 93.33%
- Total Cell Count [2]: 364 and 141
- Population Apoptotic (%) [3]: 36.67% and 46.88%
- Population Fragmented Nuclei (%) [3]: 2.68% and 4.65%
- Population Healthy Nuclei (%) [3]: 82.68% and 76.74%
- Population Hoechst High Intensity Objects (%) [3]: 0%
- Population Membrane Permeable-Phenotype (%) [3]: 3.54% and 6.06%
- Population Mitotic Cells (%) [3]: 63.33% and 53.12%
- Population Normal (%) [3]: 100%
- Population Pyknosed Nuclei (%) [3]: 14.63% and 18.6%
- Population Tubulin-Different-Phenotype (%) [3]: 7.67% and 9.85%
- Total Cell Count [3]: 410 and 172
- Population Apoptotic (%) [4]: 48.89% and 41.41%
- Population Fragmented Nuclei (%) [4]: 5.44% and 6.04%
- Population Healthy Nuclei (%) [4]: 59.59% and 27.52%
- Population Hoechst High Intensity Objects (%) [4]: 0%
- Population Membrane Permeable-Phenotype (%) [4]: 31.3% and 21.95%
- Population Mitotic Cells (%) [4]: 51.11% and 58.59%
- Population Normal (%) [4]: 100%
- Population Pyknosed Nuclei (%) [4]: 34.97% and 66.44%
- Population Tubulin-Different-Phenotype (%) [4]: 66.09% and 65.85%
- Total Cell Count [4]: 386 and 149
- Population Apoptotic (%) [5]: 47.62% and 37.14%
- Population Fragmented Nuclei (%) [5]: 4.31% and 6.15%
- Population Healthy Nuclei (%) [5]: 83.37% and 75.9%
- Population Hoechst High Intensity Objects (%) [5]: 0%
- Population Membrane Permeable-Phenotype (%) [5]: 2.58% and 6.08%
- Population Mitotic Cells (%) [5]: 52.38% and 62.86%
- Population Normal (%) [5]: 100%
- Population Pyknosed Nuclei (%) [5]: 12.33% and 17.95%
- Population Tubulin-Different-Phenotype (%) [5]: 8.92% and 12.84%
- Total Cell Count [5]: 511 and 195
- Population Apoptotic (%) [6]: 65% and 80.18%
- Population Fragmented Nuclei (%) [6]: 3.14% and 4.64%
- Population Healthy Nuclei (%) [6]: 34% and 21.85%
- Population Hoechst High Intensity Objects (%) [6]: 0% and 0.66%
- Population Membrane Permeable-Phenotype (%) [6]: 9.09%
- Population Mitotic Cells (%) [6]: 35% and 19.82%
- Population Normal (%) [6]: 100% and 99.34%
- Population Pyknosed Nuclei (%) [6]: 62.86% and 73.51%
- Population Tubulin-Different-Phenotype (%) [6]: 68.91% and 27.27%
- Total Cell Count [6]: 350 and 152

SMILES: COc1cc2ncnc(Nc3ccc(Oc4ccccc4)cc3C)c2cc1OC.Cl
- Population Apoptotic (%) [1]: 43.18% and 56.25%
- Population Fragmented Nuclei (%) [1]: 1.46% and 3.77%
- Population Healthy Nuclei (%) [1]: 89.4% and 86.16%
- Population Hoechst High Intensity Objects (%) [1]: 0%
- Population Membrane Permeable-Phenotype (%) [1]: 0.23% and 2.92%
- Population Mitochondria Different-Phenotype (%) [1]: 0.47% and 9.49%
- Population Mitotic Cells (%) [1]: 56.82% and 43.75%
- Population Normal (%) [1]: 100%
- Population Pyknosed Nuclei (%) [1]: 9.15% and 10.06%
- Population Tubulin-Different-Phenotype (%) [1]: 0.47% and 0.73%
- Population Apoptotic (%) [2]: 37.93% and 21.21%
- Population Fragmented Nuclei (%) [2]: 2.47% and 2.03%
- Population Healthy Nuclei (%) [2]: 81.64% and 75.68%
- Population Hoechst High Intensity Objects (%) [2]: 0.27% and 0%
- Population Membrane Permeable-Phenotype (%) [2]: 11.74% and 10.71%
- Population Mitotic Cells (%) [2]: 62.07% and 78.79%
- Population Normal (%) [2]: 99.73% and 100%
- Population Pyknosed Nuclei (%) [2]: 15.89% and 22.3%
- Population Tubulin-Different-Phenotype (%) [2]: 14.09% and 5.36%
- Total Cell Count [2]: 366 and 148
- Population Apoptotic (%) [3]: 41.67% and 39.13%
- Population Fragmented Nuclei (%) [3]: 2.08% and 5.24%
- Population Healthy Nuclei (%) [3]: 88.99% and 83.81%
- Population Hoechst High Intensity Objects (%) [3]: 0%
- Population Membrane Permeable-Phenotype (%) [3]: 0.67% and 2.84%
- Population Mitochondria Different-Phenotype (%) [3]: 0.67% and 6.25%
- Population Mitotic Cells (%) [3]: 58.33% and 60.87%
- Population Normal (%) [3]: 100%
- Population Pyknosed Nuclei (%) [3]: 8.93% and 10.95%
- Population Tubulin-Different-Phenotype (%) [3]: 0.67% and 1.7%
- Population Apoptotic (%) [4]: 64.1% and 26.19%
- Population Fragmented Nuclei (%) [4]: 3.39% and 3.61%
- Population Healthy Nuclei (%) [4]: 79.01% and 71.08%
- Population Hoechst High Intensity Objects (%) [4]: 0%
- Population Membrane Permeable-Phenotype (%) [4]: 8.57% and 6.78%
- Population Mitotic Cells (%) [4]: 35.9% and 73.81%
- Population Normal (%) [4]: 100%
- Population Pyknosed Nuclei (%) [4]: 17.61% and 25.3%
- Population Tubulin-Different-Phenotype (%) [4]: 10.29% and 10.17%
- Total Cell Count [4]: 443 and 166
- Population Apoptotic (%) [5]: 42.28% and 50%
- Population Fragmented Nuclei (%) [5]: 3.36% and 3.22%
- Population Healthy Nuclei (%) [5]: 87.01% and 84.5%
- Population Hoechst High Intensity Objects (%) [5]: 0%
- Population Membrane Permeable-Phenotype (%) [5]: 0.54% and 2.42%
- Population Mitochondria Different-Phenotype (%) [5]: 0% and 6.23%
- Population Mitotic Cells (%) [5]: 57.72% and 50%
- Population Normal (%) [5]: 100%
- Population Pyknosed Nuclei (%) [5]: 9.62% and 12.28%
- Population Tubulin-Different-Phenotype (%) [5]: 0.63% and 1.38%
- Population Apoptotic (%) [6]: 65.09% and 50%
- Population Fragmented Nuclei (%) [6]: 6.98% and 4.76%
- Population Healthy Nuclei (%) [6]: 79.05% and 76.19%
- Population Hoechst High Intensity Objects (%) [6]: 0%
- Population Membrane Permeable-Phenotype (%) [6]: 4.33% and 8.52%
- Population Mitotic Cells (%) [6]: 34.91% and 50%
- Population Normal (%) [6]: 100%
- Population Pyknosed Nuclei (%) [6]: 13.97% and 19.05%
- Population Tubulin-Different-Phenotype (%) [6]: 10.17% and 11.93%
